The values that follow come from the RNAGym collection of RNA variant scans (doi:10.1126/science.aae0568).

B1: tRNA (parent)
chain: GUUCCGUUGGCGUAAUGGUAACGCGUCUCCCUCCUAAGGAGAAGACUGCGGGUUCGAGUCCCGUACGGAACG

This sample holds only a part of the variants without activity. A value given as a limit tells only on which side of the number the result lay.

The variants in this series derive from B1. The series is described as follows: yeast fitness relative to wild type (ratio to wild type); higher = fitter; tRNA-Arg(CCU), competitive growth, 37 C, YPD. In a few lines: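 Start and end populations of a pooled competition were compared by 100-nucleotide paired-end sequencing of gene amplicons. The Saccharomyces cerevisiae strains carried tRNA-Arg(CCU) gene variants at the native genomic locus, synthesised with a 3% per-site mutation rate at 69 sites, and competed in YPD at 37°C for 24 hours in six parallel replicates. Darwinian fitness relative to wild type was based on the change in genotype frequencies. Genotypes required ≥ 100 starting reads, and estimates < 0.5 were set to 0.5.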
As to GUUCCGUUGGCGUAAUGGUAACGCGUCUCCCUCCUAUGGAGAAGACUGCGGGUUCGAGUCCCGUACCGAACG [A37U G67C], the yeast fitness is 0.619.

For the variant GUUCCGUUGGCGUAAUGGUAACGCGUCUCCCUCCUAUGGAGAAGACUCCGGGUUCGAGCCCCGUACGGAACG [A37U G48C U59C], the yeast fitness came to 0.533.

As for GUUCCGUUGGCGUAAUGGUAACGCGUCUCCCUCCUAUGGAGAAGGCUGCGGGUUCGAGUCCCGUACGGAACG [A37U A45G], the yeast fitness is 0.777.

In the case of GUUCCGUUGGCGUAAUGGUAACGCGUCUCCCUCCUAUGGAGAAGCCUGCGGGUUCGAGUCCCGUACGGAACG [A37U A45C], the yeast fitness was determined as 0.64.

GUUCCGUUGGCGUAAUGGUAACGCGUCUCCCUCCUAUGGAGAAGACUGCGGGUUCAAGUCCCGUCCGGAACG [A37U G56A A65C]: the yeast fitness stood at 0.5.

GUUCCGUUGGCGUAAUGGUAACGCGUCUCCCUCCUAUGGAGAAGACUGCGGGUUCGAGUCCCGUAGGGAACG [A37U C66G]: the yeast fitness was at most 0.5.

Consider GUUCCGUUGGCGUAAUGGUAACGCGUCUCCCUCCUAUGGAGAAGACUGCGGGAUCGACUCCCGUACGGAACG [A37U U53A G58C], for which the yeast fitness is at most 0.5.

In the case of GUUCCGUUGGCGUAAUGGUAACGCGUCUCCCUCCUAUGGAGAAGACUGAGGAUUUAAGUCCCGUACGGAACG [A37U C49A G52A C55U G56A], the yeast fitness worked out at 0.529.

As for GUUCCGUUGGCGUAAUGGUAACGCGUCUCCCUCCUAUGGAGAAGACUGCGGAUUCGCGUACCGUACGGAACG [A37U G52A A57C C60A], the yeast fitness was at most 0.5.

Turning to GUUCCGUUGGCGUAAUGGUAACGCGUCUCCCUCCUAUGGAGAAGAGUGCGGGUUAGAGCCAUGUACGGAACG [A37U C46G C55A U59C C61A C62U], the yeast fitness stood at 0.524.

As for GUUCCGUUGGCGUAAUGGUAACGCGUCUCCCUCCUAUGGAGAAGACUGCGGGUUCGAGUCCUGUAGGGAACG [A37U C62U C66G], the yeast fitness is at most 0.5.

Take GUUCCGUUGGCGUAAUGGUAACGCGUCUCCCUCCUAUGGAGAAGACUGCGGCUUCGAGUCCCGUACGGAACG [A37U G52C]: the yeast fitness is at most 0.5.

GUUCCGUUGGCGUAAUGGUAACGCGUCUCCCUCCUAUGGAGAAGAGUGCGGGUCCGAGUCACGUACGGAACG [A37U C46G U54C C61A]: the yeast fitness came out at 0.543.

Take GUUCCGUUGGCGUAAUGGUAACGCGUCUCCCUCCUAUGGAGAAGACUGCGGGUUUGAGUCGCGUUCGGAUCG [A37U C55U C61G A65U A70U]: the yeast fitness was at most 0.5.

Take GUUCCGUUGGCGUAAUGGUAACGCGUCUCCCUCCUAUGGAGAAGACCGCGGGGUCGAGUCCCGUACGGUACG [A37U U47C U53G A69U]: the yeast fitness is at most 0.5.

As to GUUCCGUUGGCGUAAUGGUAACGCGUCUCCCUCCUAUGGAGAAGACUGCGACUUCGAGCCCCGUACGGAACG [A37U G51A G52C U59C], the yeast fitness was found to be 0.619.

As to GUUCCGUUGGCGUAAUGGUAACGCGUCUCCCUCCUAUGGAGAAAACUGCGGGUUCGAGUCCCGUACGGCACG [A37U G44A A69C], the yeast fitness was at most 0.5.

As for GUUCCGUUGGCGUAAUGGUAACGCGUCUCCCUCCUAUGGAGAAGACUGCGGGUUCGCAUCCCGUACGGUCCG [A37U A57C G58A A69U A70C], the yeast fitness was 0.542.

For GUUCCGUUGGCGUAAUGGUAACGCGUCUCCCUCCUAUGGAGAAGACUGCGGGUUCGAAUCCCGUACGAAACG [A37U G58A G68A], the yeast fitness came out at 0.588.

GUUCCGUUGGCGUAAUGGUAACGCGUCUCCCUCCUAUGGAGAAGACUGCGAGGCCGAGUCCCGUACGGAACG [A37U G51A U53G U54C]: the yeast fitness was at most 0.5.

As to GUUCCGUUGGCGUAAUGGUAACGCGUCUCCCUCCUAUGGAGAAAACUGCGGGUUCGAGUCCCGUACUGAGCG [A37U G44A G67U A70G], the yeast fitness was at most 0.5.

In the case of GUUCCGUUGGCGUAAUGGUAACGCGUCUCCCUCCUAUGGAGACGACUGCGGGACCGAGUCCCGUACGGAACG [A37U A43C U53A U54C], the yeast fitness is at most 0.5.

As to GUUCCGUUGGCGUAAUGGUAACGCGUCUCCCUCCUAUGGAGAAGACUGAGGGUUCGAGUCCUGUACGGAACG [A37U C49A C62U], the yeast fitness was found to be 0.579.

With GUUCCGUUGGCGUAAUGGUAACGCGUCUCCCUCCUAUGGAGAAAACUGCGGGUUCGAGUCCCGUACGGACCG [A37U G44A A70C], the yeast fitness came to 0.614.

With GUUCCGUUGGCGUAAUGGUAACGCGUCUCCCUCCUAUGGAGAAAACUGCGGGUUCGAGUCCCGUACGGAGCG [A37U G44A A70G], the yeast fitness is at most 0.5.

With GUUCCGUUGGCGUAAUGGUAACGCGUCUCCCUCCUAUGGAGAAGACUGCGGGUUCGACUCCCGUACGGAACG [A37U G58C], the yeast fitness was found to be 0.789.

With GUUCCGUUGGCGUAAUGGUAACGCGUCUCCCUCCUAUGGAGAAGACUGUGGGUUCGAGUCUCGUACGGAACG [A37U C49U C61U], the yeast fitness turned out to be 0.527.

Regarding GUUCCGUUGGCGUAAUGGUAACGCGUCUCCCUCCUAUGGAGAAGACUGCGGGUCCGAGUCCCGAACGGUACG [A37U U54C U64A A69U], the yeast fitness is at most 0.5.

For GUUCCGUUGGCGUAAUGGUAACGCGUCUCCCUCCUAUGGAGAAGACUGUGGGUUCGAGUCCCGAACGGAACG [A37U C49U U64A], the yeast fitness is at most 0.5.

Take GUUCCGUUGGCGUAAUGGUAACGCGUCUCCCUCCUAUGGAGAAGACAGCGGGUUCGAGUCCUGUACGGAACG [A37U U47A C62U]: the yeast fitness amounted to 0.531.

With GUUCCGUUGGCGUAAUGGUAACGCGUCUCCCUCCUAUGGAGAAGACUGCGGGUUCGAGUCACGUACGGAACG [A37U C61A], the yeast fitness was at most 0.5.

On to GUUCCGUUGGCGUAAUGGUAACGCGUCUCCCUCCUAUGGAGAAGACUCCGGGUUCGAGUCCCGUACGUAACG [A37U G48C G68U], for which the yeast fitness worked out at 0.57.

For the variant GUUCCGUUGGCGUAAUGGUAACGCGUCUCCCUCCUAUGGAGAAGACUGCGAGUUUGAGUCCCGUACGGAACG [A37U G51A C55U], the yeast fitness is at most 0.5.

Take GUUCCGUUGGCGUAAUGGUAACGCGUCUCCCUCCUAUGGAGAAGACUGCGGGUUCGAGUCCCGUACGAAACG [A37U G68A]: the yeast fitness was 0.736.

For GUUCCGUUGGCGUAAUGGUAACGCGUCUCCCUCCUAUGGAGAAGACUGGGGGUUCGAGUCCCGUACGGAACG [A37U C49G], the yeast fitness is 0.652.

As for GUUCCGUUGGCGUAAUGGUAACGCGUCUCCCUCCUAUGGAGAAGACUGAGGGUUCGAGUCCCGUACGGAACG [A37U C49A], the yeast fitness was found to be 0.712.

With GUUCCGUUGGCGUAAUGGUAACGCGUCUCCCUCCUAUGGAGAAGACUGCGCGUUCGCGUCCCGUACGGAACG [A37U G51C A57C], the yeast fitness came out at 0.552.

On to GUUCCGUUGGCGUAAUGGUAACGCGUCUCCCUCCUAUGGAGAAGUCCGCGGGUUCGAGUCCCGUACGGAACG [A37U A45U U47C], for which the yeast fitness was at most 0.5.
